The source of these data is ChEMBL document CHEMBL1148256, “Synthesis of new fluoroquinolones and evaluation of their in vitro activity on Toxoplasma gondii and Plasmodium spp” (Bioorg Med Chem Lett, 2004).

Test [1] concerns Plasmodium falciparum. In words: In vitro inhibitory activity against chloroquine-resistant Plasmodium falciparum NF54-R in blood. The test is classed as functional, organism-based.
Test [2] has as its system MRC5. In words: In vitro inhibitory activity on MRC5 fibroblast tissue cultures inoculated with virulent RH strain of Toxoplasma gondii. The test is classed as functional, cell-based. Conditions: Homo sapiens. In outline:
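Confluent MRC5 fibroblast monolayers inoculated with 2000 fresh RH tachyzoites; compounds added at various concentrations after 4 h, then 72 h further incubation. Eight uninfected and eight drug-free control wells per plate. Cold-methanol-fixed cultures assayed by ELISA with peroxidase-labelled anti-SAG-1 monoclonal antibody, read at 405 nm against uninfected blank. IC50 from linear regression of OD versus log concentration.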

The test system of test [3] is Plasmodium yoelii yoelii. Kind of test: In vitro inhibitory activity against hepatic stages of Plasmodium yoelii yoelii 265 BY. The test is classed as functional, organism-based.

In general, IC50 refers to the concentration that inhibits the measured activity by half. A high value points to lower potency.

Regarding `COc1c(N2C[C@@H]3CCCN[C@@H]3C2)c(F)cc2c(=O)c(C(=O)O)cn(C3CC3)c12` [MOXIFLOXACIN], the half-inhibitory concentration (IC50) in test [1] was determined as 45 µM; in test [2], 10.9 µM.

Regarding `COc1c(N2CCNC(C)C2)c(F)cc2c(=O)c(C(=O)O)cn(C3CC3)c12` (stereo not drawn) [GATIFLOXACIN], the IC50 came to 29 µM in test [1] and 12.7 µM in test [2].

Molecule `N[C@@H]1[C@H]2CN(c3nc4c(cc3F)c(=O)c(C(=O)O)cn4C3CC3)C[C@@H]12` [TROVAFLOXACIN4] displayed an IC50 in test [2] of 1.68 µM. This counts as single-digit micromolar.

For the molecule `N[C@@H]1[C@H]2CN(c3nc4c(cc3F)c(=O)c(C(=O)O)cn4-c3ccc(F)cc3F)C[C@@H]12` [TROVAFLOXACIN], the IC50 turned out to be 22 µM in test [1], 74 µM in test [3] and 0.96 µM in test [2].
